Consider one compound from ChEMBL document CHEMBL4765233, “From Lead to Drug Candidate: Optimization of 3-(Phenylethynyl)-1H-pyrazolo[3,4-d]pyrimidin-4-amine Derivatives as Agents for the Treatment of Triple Negative Breast Cancer” (J Med Chem, 2016).

Data set [1] concerns the target BDNF/NT-3 growth factors receptor (Homo sapiens, UniProt Q16620). Briefly: Inhibition of human recombinant TRKB (455 to end residues) using poly(Glu,Tyr)4:1 as substrate incubated for 40 mins in presence of [gamma33P-ATP] by radiometric scintillation counting analysis.
Data set [2] relates to HT-29. Briefly: Antiproliferative activity against human HT-29 cells assessed as reduction in cell viability incubated for 72 hrs by MTT assay. Format: functional, cell-based. To be noted: HT-29, 72 h. A digest of the protocol:
(§1)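 MTT viability assay. ATCC cell lines were grown in designated medium with 10% FBS at 37 °C, 5% CO2. Cells seeded at 1500−30000 per well and incubated 24 h, then exposed to compound (0−10 μg/mL) for 72 h. MTT added for 2−4 h. Formazan dissolved in DMSO (adherent) or acidified SDS overnight (suspension), absorbance read at 570 nm. Triplicates; IC50 calculated.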
(In general: Formazan colour is commonly taken as a measure of viable cells.)

Data set [3] has as its system NCI-H1437. Kind of data set: Antiproliferative activity against human NCI-H1437 cells assessed as reduction in cell viability incubated for 72 hrs by MTT assay. Type of data set: functional, cell-based. The conditions noted are these: NCI-H1437, 72 h. A digest of the protocol: as §1
Data set [4] can be described thus: AUC (0 to t) in Sprague-Dawley rat at 10 mg/kg, po administered via gavage by LC-MS analysis. Format: ADME, organism-based. On the set-up: dose 10 mg/kg. To be noted: in vivo.
A short description of data set [5]: Acute toxicity in Sprague-Dawley rat assessed as histopathological changes in lungs at 100 mg/kg, po administered as single dose measured after 24 hrs by H and E staining based light microscope analysis. Format: organism-based. To be noted: in vivo. A digest of the protocol: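 Sprague-Dawley rats received a single oral dose of 100 mg/kg in sterile water with 25% (v/v) PEG400 plus 5% DMSO. Organs were examined by histology and immunohistochemistry for pathological changes. Behaviour and side effects were checked daily.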

Data set [6] has as its system MDA-MB-231. Kind of data set: Induction of apoptosis in human MDA-MB-231 cells assessed as early apoptotic cells at 0.01 uM incubated for 24 hrs by annexin V-FITC and propidium iodide staining based flow cytometry analysis (reference value: 2 %). Format: functional. For orientation: A flow cytometer gives signals particle by particle.
For data set [7], the target named is Activated CDC42 kinase 1 (Homo sapiens, UniProt Q07912). Briefly: Inhibition of human recombinant ACK1 (1 to 389 residues) using EFPIYDFLPAKKK as substrate incubated for 40 mins in presence of [gamma33P-ATP] by radiometric scintillation counting analysis. A digest of the protocol: (§2)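 Radiometric kinase assay run as an external profiling service, with ATP at the Km of each kinase. IC50 values are means of two independent experiments.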
Chain of Activated CDC42 kinase 1 (Q07912 whole entry, the tested form may be a part): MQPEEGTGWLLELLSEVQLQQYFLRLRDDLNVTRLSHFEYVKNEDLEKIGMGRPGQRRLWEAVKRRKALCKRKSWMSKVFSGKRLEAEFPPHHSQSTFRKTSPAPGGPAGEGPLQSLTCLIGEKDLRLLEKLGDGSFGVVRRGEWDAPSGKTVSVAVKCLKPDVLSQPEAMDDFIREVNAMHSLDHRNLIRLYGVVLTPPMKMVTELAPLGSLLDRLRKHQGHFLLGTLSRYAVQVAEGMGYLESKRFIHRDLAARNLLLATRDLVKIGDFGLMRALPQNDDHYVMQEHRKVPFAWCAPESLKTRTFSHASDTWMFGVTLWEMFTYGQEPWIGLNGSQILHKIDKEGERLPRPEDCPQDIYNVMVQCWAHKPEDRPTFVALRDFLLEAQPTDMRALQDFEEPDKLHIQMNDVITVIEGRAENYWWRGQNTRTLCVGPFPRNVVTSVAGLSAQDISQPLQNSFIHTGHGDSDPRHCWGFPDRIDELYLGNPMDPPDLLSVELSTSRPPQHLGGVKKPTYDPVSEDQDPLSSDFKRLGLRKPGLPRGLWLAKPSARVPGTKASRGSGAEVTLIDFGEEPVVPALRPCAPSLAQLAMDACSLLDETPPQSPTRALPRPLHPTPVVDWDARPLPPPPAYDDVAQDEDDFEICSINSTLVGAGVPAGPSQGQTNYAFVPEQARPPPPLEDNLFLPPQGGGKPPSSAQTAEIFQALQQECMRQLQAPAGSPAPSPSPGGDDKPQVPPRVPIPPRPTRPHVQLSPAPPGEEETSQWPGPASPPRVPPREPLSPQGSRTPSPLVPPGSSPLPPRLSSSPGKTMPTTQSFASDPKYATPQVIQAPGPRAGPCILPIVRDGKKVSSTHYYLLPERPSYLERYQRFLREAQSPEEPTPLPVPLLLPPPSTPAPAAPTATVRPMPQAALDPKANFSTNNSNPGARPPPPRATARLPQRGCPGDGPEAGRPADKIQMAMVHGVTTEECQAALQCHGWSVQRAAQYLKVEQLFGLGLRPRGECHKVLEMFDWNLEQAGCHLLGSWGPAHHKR

Data set [8] has as its target High affinity nerve growth factor receptor (Homo sapiens, UniProt P04629). Kind of data set: Inhibition of human recombinant TRKA (440 to end residues) using KKKSPGEYVNIEFG as substrate incubated for 40 mins in presence of [gamma33P-ATP] by radiometric scintillation counting analysis. A digest of the protocol:
as §2

Data set [9] has as its system MDA-MB-231. Briefly: Inhibition of Fra1 expression in human MDA-MB-231 cells at >0.03 uM incubated for 20 hrs by Western blot analysis. Format: functional, cell-based. The conditions noted are these: dose microM >0.03, time 20.0 hrs. A digest of the protocol: (§3)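 MDA-MB-231 cells treated with a series of concentrations for 20 h at 37 °C. Cells washed with ice-cold saline and lysed in RIPA buffer with protease cocktail. Lysates cleared at 12000 rpm for 10 min at 4 °C and protein quantified by Bradford. Equal protein separated by SDS-PAGE, transferred to PVDF and probed with antibodies.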
A general note: Immunoblotting shows a protein as a band on a membrane.

Data set [10] addresses Proto-oncogene tyrosine-protein kinase Src (Homo sapiens) (UniProt P12931). Briefly: Inhibition of Src in human MDA-MB-231 cells assessed as reduction in phosphorylation of Src incubated for 20 hrs by Western blot analysis. Format: cell-based. A digest of the protocol: as §3
Data set [11] concerns MDA-MB-435. Kind of data set: Antiproliferative activity against human MDA-MB-435 cells assessed as reduction in cell viability incubated for 72 hrs by MTT assay. Type of data set: functional, cell-based. To be noted: MDA-MB-435, 72 h. A digest of the protocol:
as §1

Data set [12] can be described thus: Acute toxicity in male Sprague-Dawley rat assessed as increase in body weight at 200 mg/kg, po administered as single dose measured after day 9 and monitored every 3 days. Format: organism-based. The conditions noted are these: in vivo, 72 h, time >9 day. A digest of the protocol: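 Sprague-Dawley rats (n = 3) received a single oral dose of 200 mg/kg in sterile water with 25% (v/v) PEG400 plus 5% DMSO. Behaviour and side effects were monitored daily, and average body weight was measured every 3 days.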

The subject of data set [13] is MDA-MB-231. Kind of data set: Antimigratory activity against human MDA-MB-231 cells assessed as inhibition of cell migration at 0.3 uM incubated for 20 hrs by wound healing assay. Format: functional, cell-based. A digest of the protocol: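 MDA-MB-231 monolayer grown to confluence, scratched with a sterile pipet tip, rinsed with physiological saline, then given DMEM containing vehicle or compound. Wound imaged after 20 h to assess migration.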

The target of data set [14] is Ribosomal protein S6 kinase alpha-3 (Homo sapiens, UniProt P51812). Kind of data set: Inhibition of human recombinant RSK2 (2 to end residues) using KKKNRTLSVA as substrate incubated for 40 mins in presence of [gamma33P-ATP] by radiometric scintillation counting analysis. A digest of the protocol:
as §2

Data set [15] deals with Ramos. Kind of data set: Antiproliferative activity against human Ramos cells assessed as reduction in cell viability incubated for 72 hrs by MTT assay. Type of data set: functional, cell-based. A digest of the protocol:
as §1

Data set [16] can be described thus: Metabolic stability in mouse liver microsomes assessed as parent compound remaining at 1 uM measured after 60 mins in presence of NADPH by HPLC-MS/MS analysis. Format: ADME, Microsome. To be noted: read-out: Stabilty. A digest of the protocol: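 Compound at 1 μM incubated with 0.5 mg/mL liver microsomes and 1 mM NADPH. Samples taken at 0, 10, 15, 30, 45 and 60 min and quenched with acetonitrile. After centrifugation, supernatant analysed by HPLC-MS/MS, with percent parent remaining relative to the 0 min area.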

Data set [17] in a line: Half-life in Sprague-Dawley rat at 10 mg/kg, po administered via gavage by LC-MS analysis. Format: ADME, organism-based. To be noted: in vivo.
For data set [18], the system named is MDA-MB-231. Briefly: Induction of apoptosis in human MDA-MB-231 cells assessed as late apoptotic cells at 0.03 uM incubated for 24 hrs by annexin V-FITC and propidium iodide staining based flow cytometry analysis (reference value: 0.85 %). Type of data set: functional.
Data set [19] has as its system MDA-MB-231. Briefly: Induction of apoptosis in human MDA-MB-231 cells assessed as early apoptotic cells at 0.1 uM incubated for 24 hrs by annexin V-FITC and propidium iodide staining based flow cytometry analysis (reference value: 2 %). Format: functional.
The subject of data set [20] is MDA-MB-231. Briefly: Increase in cleaved caspase-3 level in human MDA-MB-231 cells incubated for 20 hrs by Western blot analysis. Format: functional, cell-based. To be noted: dose 0.01-0.3 µM. A digest of the protocol:
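MDA-MB-231 cells given a concentration series for 20 h at 37 °C. Cells lysed in RIPA with protease cocktail, cleared at 12000 rpm, 4 °C. Protein quantified by Bradford, equal amounts run on SDS-PAGE, transferred to PVDF and immunoblotted.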

The test system of data set [21] is DU-145. Briefly: Antiproliferative activity against human DU-145 cells assessed as reduction in cell viability incubated for 72 hrs by MTT assay. To be noted: DU-145, 72 h. Type of data set: functional, cell-based. A digest of the protocol: as §1
Data set [22] relates to HCC1937. Kind of data set: Antiproliferative activity against human HCC1937 cells assessed as reduction in cell viability incubated for 72 hrs by MTT assay. Format: functional, cell-based. To be noted: HCC1937, 72 h. A digest of the protocol: as §1

pIC50: −log10 of the molar value. Active and inactive are the calls of the source. No cut-off for these calls is given here. Where only a bound is given, the exact number is not on record here.

In general, pIC50 refers to the negative decadic logarithm of the IC50, by convention in mol/L. As usually defined, the AUC(0-t) is the area under the concentration-time curve up to a stated or last time point. A low value points to low exposure. One may read the half-life as the time in which the quantity being followed falls by half.

Chain of High affinity nerve growth factor receptor (P04629 whole entry): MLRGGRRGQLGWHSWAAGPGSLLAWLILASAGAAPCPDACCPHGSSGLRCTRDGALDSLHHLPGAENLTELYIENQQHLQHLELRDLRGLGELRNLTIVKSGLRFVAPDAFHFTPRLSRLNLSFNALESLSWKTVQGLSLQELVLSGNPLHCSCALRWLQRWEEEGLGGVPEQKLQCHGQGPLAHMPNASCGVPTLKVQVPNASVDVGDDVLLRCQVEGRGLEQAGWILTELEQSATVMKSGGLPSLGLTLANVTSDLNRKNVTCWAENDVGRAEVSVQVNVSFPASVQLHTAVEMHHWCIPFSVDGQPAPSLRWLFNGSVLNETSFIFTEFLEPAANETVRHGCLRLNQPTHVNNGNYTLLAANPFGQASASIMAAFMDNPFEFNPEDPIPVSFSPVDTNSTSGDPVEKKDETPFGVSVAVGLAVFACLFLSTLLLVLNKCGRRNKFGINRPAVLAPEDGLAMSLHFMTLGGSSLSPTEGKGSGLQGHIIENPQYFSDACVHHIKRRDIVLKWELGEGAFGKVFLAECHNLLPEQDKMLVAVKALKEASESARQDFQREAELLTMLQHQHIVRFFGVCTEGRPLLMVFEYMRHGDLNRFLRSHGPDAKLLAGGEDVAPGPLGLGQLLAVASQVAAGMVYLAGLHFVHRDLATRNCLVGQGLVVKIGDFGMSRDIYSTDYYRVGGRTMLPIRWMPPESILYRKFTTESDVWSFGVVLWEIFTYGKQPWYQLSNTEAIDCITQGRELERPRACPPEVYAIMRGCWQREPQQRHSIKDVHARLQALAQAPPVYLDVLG
Chain of BDNF/NT-3 growth factors receptor (Q16620 whole entry): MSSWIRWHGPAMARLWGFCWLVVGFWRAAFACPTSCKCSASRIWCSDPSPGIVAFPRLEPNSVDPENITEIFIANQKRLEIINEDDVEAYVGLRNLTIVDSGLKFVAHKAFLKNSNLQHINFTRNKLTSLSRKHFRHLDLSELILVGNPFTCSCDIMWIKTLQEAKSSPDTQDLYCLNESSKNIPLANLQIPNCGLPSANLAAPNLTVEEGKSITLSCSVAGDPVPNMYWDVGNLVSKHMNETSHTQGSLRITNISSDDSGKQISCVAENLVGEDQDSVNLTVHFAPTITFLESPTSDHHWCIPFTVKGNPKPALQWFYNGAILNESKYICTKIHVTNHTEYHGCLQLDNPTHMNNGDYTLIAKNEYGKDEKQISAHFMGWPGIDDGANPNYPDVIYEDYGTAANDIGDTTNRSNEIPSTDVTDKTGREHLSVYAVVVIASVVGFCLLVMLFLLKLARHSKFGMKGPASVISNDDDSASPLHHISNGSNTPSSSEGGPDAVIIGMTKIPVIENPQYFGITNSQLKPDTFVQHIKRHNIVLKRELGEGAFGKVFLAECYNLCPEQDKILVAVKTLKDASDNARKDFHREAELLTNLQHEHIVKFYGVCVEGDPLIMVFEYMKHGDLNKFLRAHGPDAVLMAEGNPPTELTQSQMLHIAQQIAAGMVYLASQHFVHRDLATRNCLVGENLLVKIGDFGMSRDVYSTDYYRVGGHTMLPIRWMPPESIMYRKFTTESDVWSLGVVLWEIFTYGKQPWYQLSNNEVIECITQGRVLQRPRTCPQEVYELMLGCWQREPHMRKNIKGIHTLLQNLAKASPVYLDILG
Chain of Ribosomal protein S6 kinase alpha-3 (P51812 whole entry): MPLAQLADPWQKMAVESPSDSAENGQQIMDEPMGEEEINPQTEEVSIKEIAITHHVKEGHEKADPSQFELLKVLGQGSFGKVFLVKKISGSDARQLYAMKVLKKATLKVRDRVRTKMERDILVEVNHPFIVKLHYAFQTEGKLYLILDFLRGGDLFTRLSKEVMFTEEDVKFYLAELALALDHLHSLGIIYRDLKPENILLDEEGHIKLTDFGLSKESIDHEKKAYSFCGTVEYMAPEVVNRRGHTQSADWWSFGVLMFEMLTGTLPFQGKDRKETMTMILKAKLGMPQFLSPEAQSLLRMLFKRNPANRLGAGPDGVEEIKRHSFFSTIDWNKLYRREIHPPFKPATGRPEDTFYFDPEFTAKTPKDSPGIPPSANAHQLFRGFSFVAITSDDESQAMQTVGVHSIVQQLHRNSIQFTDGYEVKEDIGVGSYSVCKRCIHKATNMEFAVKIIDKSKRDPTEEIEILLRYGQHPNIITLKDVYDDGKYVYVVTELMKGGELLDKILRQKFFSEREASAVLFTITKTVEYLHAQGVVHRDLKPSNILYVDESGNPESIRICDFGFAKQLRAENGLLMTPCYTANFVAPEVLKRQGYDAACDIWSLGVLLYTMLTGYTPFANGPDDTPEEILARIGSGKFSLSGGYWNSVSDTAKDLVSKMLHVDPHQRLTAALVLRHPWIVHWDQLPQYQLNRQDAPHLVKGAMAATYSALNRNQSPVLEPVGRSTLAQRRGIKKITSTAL
Chain of Proto-oncogene tyrosine-protein kinase Src (Homo sapiens) (P12931 2-536 limits assumed): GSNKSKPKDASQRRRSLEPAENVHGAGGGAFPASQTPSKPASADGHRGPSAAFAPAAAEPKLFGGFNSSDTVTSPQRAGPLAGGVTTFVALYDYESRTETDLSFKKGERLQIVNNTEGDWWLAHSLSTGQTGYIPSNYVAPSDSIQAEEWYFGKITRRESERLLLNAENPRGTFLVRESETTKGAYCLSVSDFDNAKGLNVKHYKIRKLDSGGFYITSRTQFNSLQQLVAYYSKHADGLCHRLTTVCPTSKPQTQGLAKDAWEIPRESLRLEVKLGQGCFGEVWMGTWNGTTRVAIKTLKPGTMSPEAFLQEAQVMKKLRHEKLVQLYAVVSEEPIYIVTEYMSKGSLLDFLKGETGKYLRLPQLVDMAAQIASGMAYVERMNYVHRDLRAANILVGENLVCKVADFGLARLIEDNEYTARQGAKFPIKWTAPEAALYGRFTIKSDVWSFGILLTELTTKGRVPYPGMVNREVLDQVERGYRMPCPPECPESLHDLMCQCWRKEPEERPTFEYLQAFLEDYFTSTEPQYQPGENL

For the compound `Cc1ccc(NC(=O)c2ccc(C)c(C(F)(F)F)c2)cc1C#Cc1nn([C@H]2CC[C@H](O)CC2)c2ncnc(N)c12`, the negative-log IC50 (pIC50) was 6.05 in data set [1]; 6.64 in [2]; 5.63 in [3]; 6.76 in data set [7]; less than 5.00 in data set [8]; 8.10 in data set [11]. In addition, the negative logarithm of the IC50 (pIC50) in data set [14] is less than 5.00; in data set [15], 5.00; in [21] it was less than 5.00; in [22] it was 6.34. In data set [4], this compound came in with an area under the curve AUC(0-t) of 2860 ng·h/mL. For the same compound, the Activity result in data set [5] is “Non-Toxic”; in [6], 5.05%; in data set [12] it was “Non-Toxic”; in [18] it was 11.2%; in data set [19] it was 13.48%; in data set [20], “Dose-dependent effect”. Also, the inhibition entry in data set [9] is “Active”. In addition, the inhibition entry in data set [10] was “Dose-dependent effect”. In addition, the outcome in [13] was Active. For the same compound, in data set [16], the remaining at 1 h, 1 µM was more than 90%. Further, the half-life in data set [17] was 18.9 h.
